From PubChem
Insulin prom up – MIN6 insulin promoter up-regulation; MIN6 insulin promoter-GFP reporter, high-content imaging; stronger effect = higher value; z-score at 5 µM; AID 1625; 0.3% of 190,000 active;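 active = z-score above 3 at 5 µM with at least 500 cells counted in the well; inconclusive = wells under 500 cells, flagged as cytotoxic or low count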
INS promoter inh – TRM-6 insulin promoter activity inhibition. TRM-6 cells (human fetal islet line), insulin promoter-eGFP reporter, imaging; reporter expression induced with tamoxifen. 0.9% of 130,000 active. inhibition, % at 2 µM;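 active = inhibition above the mean plus 3 SD, with well images judged a real hit on visual review, cut at about 60% in these data, passing the limit was not always enough; inconclusive = inhibition over the cutoff but images rejected on review; inactive = inhibition not above the cutoff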
Dynein cargo inh – blocks dynein driven cargo transport along microtubules; 3617.4 mouse cells, GR-EGFP nuclear translocation imaging; test concentration mostly 20 µM; stimulated with dexamethasone, 1 µM; stronger effect = lower value; z-score, hits read low; 0.47% of 220,000 active;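 active = plate z-score of nuclear minus cytoplasmic receptor signal below a set negative limit, without overly bright fluorescence or cell loss, cut at about -3.5 in these data, passing the limit was not always enough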;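 also: z-score of nuclear minus cytoplasmic ring GR-EGFP intensity difference per well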
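Buffer or medium – tet-free medium with charcoal-stripped serum · Signal – automated 10x imaging of fixed Hoechst-stained cells · Also added – dexamethasone agonist, 1.0 µM final, for 30 min · Incubation – induction 48 h, compound 1 h, agonist 30 min · Read-out – GR-EGFP nuclear translocation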
Autophagy HCS – modulators of autophagy; MEF GFP-LC3 puncta imaging; test concentration mostly 10 µM; calls only at 10 µM (by protocol); 0.98% of 190,000 active;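 active = percentage of spot-positive cells more than 3 SD above its plate mean, without a fluorescence outlier flag or 80% toxicity; inconclusive = no clear call, values can overlap the other calls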;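 also: spot-positive cell cutoff set from DMSO-treated cells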
An asterisk follows results filed as active; i = inactive; ? = inconclusive; . = no result given; + = active, no number; ! = a repeat was not active. Hits are enriched below; roughly 2% of the tested compounds scored in any of these assays.

SMILES	Insulin prom up	INS promoter inh	Dynein cargo inh	Autophagy HCS
CCn1nc([N+](=O)[O-])c2c(-c3nc4ccccc4o3)c(N)n(CCCOC)c2c1=O	-0.07	43	-0.73	+
CCN(c1ccc(NS(=O)(=O)c2cc(Cl)ccc2Cl)cc1)C(C)C	0.17	69*	-0.42	i
CCN(CC)CCN1C(=O)c2oc3ccccc3c(=O)c2C1c1ccccc1 (stereo not drawn)	3.7*	21	1.2	i
Cc1cc(C)cc(N2C(=O)CC(Sc3ncn[nH]3)C2=O)c1 (stereo not drawn)	-0.15	.	-0.7	i
CCOCCCNC(=O)C(NC(=O)c1ccc2c(c1)OCO2)c1ccccc1 (stereo not drawn)	-0.39	.	2.1	+
Cc1cc(NS(=O)(=O)c2ccc(NC(=O)c3ccco3)cc2)no1	1	.	2.9	+
Cc1[nH]c2ccccc2c1/C=N/Nc1nc(Nc2ccc(F)cc2)nc(N2CCOCC2)n1	-0.48	-31	0.13	+
O=C(CCN1CCc2ccccc2C(c2ccccc2)C1)c1ccc2c(c1)OCCO2 (stereo not drawn)	.	31	-1	i
O=C(NC(=S)N1CCN(c2nc(-c3ccccc3)cs2)CC1)c1cncc(Br)c1	-0.4	29	0.56	i
COc1ccccc1C(=O)Nc1ccc(Cc2ccncc2)cc1	.	27	-0.88	i
NC(=O)C[n+]1ccc(/C=N/O)cc1	0.22	57	-0.82	+
O=C(Nc1ccc(N2CCCC2)c(Cl)c1)c1ccco1	0.19	0	1.8	i
N=c1c2c(-c3ccccc3)c(-c3ccccc3)n(Cc3ccco3)c2ncn1CCN1CCOCC1	-1.3	-10	-0.78	+
CCOC(=O)[C@H](CCc1ccccc1)N[C@@H](C)C(=O)N1CCC[C@H]1C(=O)O	.	67*	-0.1	i
O=C(O)/C=C/C(=O)Nc1ccc(OC(F)(F)F)cc1Br	-0.05	.	0.49	.
Cc1cc(=O)n2c(n1)SCOC2	0.09	.	0.16	.
CCC(=O)N1CCc2cc(S(=O)(=O)CCC(=O)Nc3cccc(C)n3)ccc21	0.82	.	0.11	i
NC(=O)c1ccc(NC(=O)COC(=O)C2CC(=O)N(Cc3ccccc3)C2)cc1 (stereo not drawn)	0.19	-14	0.093	i
Cc1ccc(C(=O)NN2C(=O)C3C(C2=O)C2C=CC3C23CC3)cc1 (stereo not drawn)	-1	-24	0.084	i
O=C(O)c1cccc(N/N=C/c2sc(N3CCOCC3)nc2-c2ccccc2)c1	-0.3	47	0.26	i
COC(=O)C1=C(C)N(CC2CC2)C(=O)N[C@H]1c1ccc(Br)cc1	-0.23	-10	0.02	i
Cn1c(=O)c2nc(NCc3ccccc3)cnc2n(C)c1=O	-0.55	.	-0.78	i
COc1ccc(/C=N/Nc2nccnc2Cl)cc1	-0.05	83*	0.5	i
O=C(O)c1csc(N/N=C/c2ccc(Br)cc2)n1	.	0	0.51	+
COc1ccc(CCNC(=O)CSc2nn(-c3ccccc3)c(=S)s2)cc1	-0.21	.	0.48	.
SMILES	Insulin prom up	INS promoter inh	Dynein cargo inh	Autophagy HCS
COc1ccc2nc(C)cc(N3CC(C)OC(C)C3)c2c1 (stereo not drawn)	-0.07	91*	2	i
COc1ccc(-c2nc(-c3ccccc3)[nH]c(=O)c2C#N)cc1	0.34	.	-1.4	i
CSc1ccc(CN2CCC(CO)(Cc3ccc(Cl)cc3)CC2)cc1	.	.	0.38	+
CCOP(=O)(Nc1ccc2oc(=O)c3ccccc3c2c1)OCC	0.52	.	0.65	.
O=[N+]([O-])c1ccc(-c2nc(-c3cccs3)c(-c3cccs3)[nH]2)cc1	.	-73	-2.4	+
COc1ccc(/C=C/C2=NN(C)C(=O)CC2)cc1	0.05	85*	0.31	i
CN(C)S(=O)(=O)c1cccc(-c2nnc3n2CCCCC3)c1	-0.21	.	-0.49	.
Nc1c(C(=O)OCC2CCCO2)c2nc3ccccc3nc2n1C1CCCC1 (stereo not drawn)	-1.1	-79	1.9	i
N=c1sccn1CC(=O)Nc1cc(Cl)ccc1[N+](=O)[O-]	0.2	.	1.1	+
CC(=O)O/C(=C\c1cn(C(C)=O)c2ccccc12)C(=O)O	-1.2	.	1.7	.
CCOC(=O)c1sc2cc([N+](=O)[O-])cc(SCC(C)C)c2c1N	.	-43	-0.82	+
COC(=O)Nc1ccc(S(=O)(=O)N2CCCC(C(=O)N3CCCCC3)C2)cc1 (stereo not drawn)	-1.5	42	1.3	i
O=c1c2c(-c3ccccc3)csc2nc2c3ccccc3c(NCCN3CCOCC3)nn12	-2.6	-191	-3.3	+
CCN(CC)CCCNC(=O)c1cc2c(-c3ccc(Cl)cc3)nn(C)c2s1	0.22	.	0.86	+
COc1ccc(-c2nc(SC)n(S(=O)(=O)c3ccccc3)n2)cc1	0.25	90*	1.2	i
CCOc1ccc(CN2CCN(Cc3cccn3-c3ncccn3)CC2CCO)cc1 (stereo not drawn)	1.1	.	-0.61	i
COC(=O)C1=C(C)N(Cc2ccco2)C(=O)/C1=C\c1ccc(N(C)C)cc1	0.23	5	1.3	i
Cc1ccc(S(=O)(=O)N2CCN(c3nccnc3C#N)CC2)cc1	0.35	.	-0.85	.
CC1CCC(C(C)C)C(OC(=O)Cn2c(-c3ccccc3)[n+](C)c3ccccc32)C1 (stereo not drawn)	?	-43	-0.2	+!
Cc1ccc(S(=O)(=O)Oc2ccc(C)cc2/C=N/N=C2\NC(=O)C(C)S2)cc1 (stereo not drawn)	.	79*	0.32	i
COc1ccc(C(=O)c2sc3nc(-c4ccc(OC)cc4)ccc3c2N)cc1	0.68	-245	-2.7	+
CCCC(=O)N1CCN(c2ccc(NC(=O)c3ccc(Br)o3)cc2)CC1	-0.04	-3	-0.97	i
CCC(C)N(C(=O)C(F)(F)F)C(C(=O)NC1CCCCC1)c1ccncc1 (stereo not drawn)	.	-52	-0.084	i
CC(C)S(=O)(=O)c1cnc(-c2cccnc2)nc1N	1.5	.	-1.2	.
CCN(CC)c1ccc(/C=C/c2nc3ccccc3s2)cc1	.	-57	-10	+
SMILES	Insulin prom up	INS promoter inh	Dynein cargo inh	Autophagy HCS
CC(=O)Nc1nc(-c2ccc(Cl)cc2)ns1	-0.01	-86	1.3	+
CCN(CC)CC(C)OC(=O)c1ccccc1Cl (stereo not drawn)	-0.09	.	-0.18	+
Cc1cc(Nc2cc(Cl)cc(Cl)c2)nc(N)n1	-0.68	.	0.24	.
COc1ccc(-n2c(C)cc(/C=C3\SC(=S)N(Cc4ccco4)C3=O)c2C)cc1	2.8	-245	-0.43	+
O=C(Nc1ccc([N+](=O)[O-])cc1Br)c1cc2ccccc2nc1Cl	-0.14	.	-0.35	.
CCC/C(=N/Nc1ccc(Cl)cc1)c1cnnc(-c2ccccc2)n1	.	5	-0.44	+
O=C1c2ccccc2C(=O)N1c1ncn[nH]1	0.16	.	-0.013	.
COc1ccc(Cl)cc1NC(=O)c1ccoc1C	-0.09	-54	-0.16	i
COc1cc2nc(SCc3c(C)noc3C)n(CCC3=CCCCC3)c(=O)c2cc1OC	2.2	.	-0.72	+
O=C(Cn1c(=O)oc2ccccc21)c1ccccc1	1.2	73*	-0.43	i
CC(C)NC(=O)c1sc2nc(-c3cccs3)cc(-c3cccs3)c2c1N	0.46	43	0.22	+
COc1ccc(-c2c(C)oc3c(CN4CCN(C)CC4)c(O)ccc3c2=O)cc1	1.4	.	0.49	+
